The source made the active and inactive calls.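 Rule for the calls, unless noted: active = viability at or below 10% of carrier control in both of two separate runs; inconclusive = viability at or below 10% in only one of the two runs; inactive = the rest.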

The nature of assay [1]: Her2 expression decrease, cell viability multiplex – SKBR3 breast tumor cells, AlphaScreen, ATP viability, primary screen (AID 461;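 active = Her2 level under about 52% in both replicate screens, with viability over 70% of control, limit read from the data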;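 for Her2 level: lower value means less Her2 protein in the cells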;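 for viability: percent of carrier control wells set as 100% viability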). Conditions: SKBR3 Her2 protein level, 18-24 h, measured here: SKBR3 viability, ATP luminescence, at 10 µM.
Assay [2] deals with Receptor tyrosine-protein kinase erbB-2 (Homo sapiens) (UniProt P04626). The description is as above. Conditions: 18-24 h, at 10 µM, stronger effect = lower value.
Assay [3] in a line: reduced viability of SK-BR-3 breast cancer cells – cell-based, 24 h, human, pilot screen (AID 572).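 Note: compound exposure lasted between 18 and 24 h rather than exactly 24 h; 100% = carrier-treated control wells.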 Conditions: SK-BR-3 viability, CellTiter-Glo luminescence, at 10 µM, stronger effect = lower value.
Assay [4] is described as follows: HUVEC growth inhibition – cell-based, human, primary screen (AID 575;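 active = viability at or below 30% in both replicate assays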;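 note: 100% = median of untreated cell wells with 0.1% DMSO on each plate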). Conditions: HUVEC proliferation, CellTiter-Glo luminescence, 72 h; at 10 µM; stronger effect = lower value. The essentials:
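Material: primary human umbilical vein endothelial cells / Schedule: 72 h exposure, 37 °C, 5% CO2, 30 min RT equilibration / Signal: ATP-based CellTiter-Glo luminescent read / Read-out basis: percent of median DMSO-control luminescence / Control set: 32 DMSO-only cell-control wells (high), 32 MePR drug-control wells (low) per plate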

A short description of assay [5]: H69AR cell proliferation blockers – human, duplicate replicates, primary screen (AID 580;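 active = viability at or under a set limit in both replicates, limit being median viability minus 3 SD, cut at about 48% in these data, passing the limit was not always enough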;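 note: 100% = mean luminescence of untreated wells and 0% = no signal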). The settings on record: H69AR lung tumor cells viability, ATP luminescence, 72 h; at 10 µM; stronger effect = lower value.
Assay [6] can be described thus: MRP1 drug-resistance reversers in H69AR cells – cell-based, doxorubicin co-treatment, pilot screen (AID 601;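 active = viability loss from added drug above about 55%, and viability with drug at most 40%, in both replicates, limit read from the data, passing the limit was not always enough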). Conditions: CellTiter-Glo, 72 h, at 10 µM; for differential viability (reversal): stronger effect = higher value.
Assay [7] is described as follows: yeast transport mutant growth inhibition pilot in 384-well plates, post-Golgi transport modulator project (AID 636; in the data active = inhibition above about 31%). The settings on record: absorbance 615 nm, about 18 h, stronger effect = higher value.
Assay [8] is described as follows: growth suppression of yeast trafficking mutant, preliminary HTS, modulators of trafficking downstream of Golgi apparatus project, 1536-format plate, OD 615 nm (AID 637; in the data active = inhibition above about 30%). The settings on record: yeast transport mutant growth, absorbance 615 nm, 18 h; stronger effect = higher value.
Where [9] appears, read: H69AR cells + 2 uM doxorubicin, measured here: viability with 2 uM doxorubicin, stronger effect = lower value.
Setting [10] is: H69AR cells, compound alone cytotoxicity.

Chain of Receptor tyrosine-protein kinase erbB-2 (Homo sapiens) (P04626 whole entry, looked up): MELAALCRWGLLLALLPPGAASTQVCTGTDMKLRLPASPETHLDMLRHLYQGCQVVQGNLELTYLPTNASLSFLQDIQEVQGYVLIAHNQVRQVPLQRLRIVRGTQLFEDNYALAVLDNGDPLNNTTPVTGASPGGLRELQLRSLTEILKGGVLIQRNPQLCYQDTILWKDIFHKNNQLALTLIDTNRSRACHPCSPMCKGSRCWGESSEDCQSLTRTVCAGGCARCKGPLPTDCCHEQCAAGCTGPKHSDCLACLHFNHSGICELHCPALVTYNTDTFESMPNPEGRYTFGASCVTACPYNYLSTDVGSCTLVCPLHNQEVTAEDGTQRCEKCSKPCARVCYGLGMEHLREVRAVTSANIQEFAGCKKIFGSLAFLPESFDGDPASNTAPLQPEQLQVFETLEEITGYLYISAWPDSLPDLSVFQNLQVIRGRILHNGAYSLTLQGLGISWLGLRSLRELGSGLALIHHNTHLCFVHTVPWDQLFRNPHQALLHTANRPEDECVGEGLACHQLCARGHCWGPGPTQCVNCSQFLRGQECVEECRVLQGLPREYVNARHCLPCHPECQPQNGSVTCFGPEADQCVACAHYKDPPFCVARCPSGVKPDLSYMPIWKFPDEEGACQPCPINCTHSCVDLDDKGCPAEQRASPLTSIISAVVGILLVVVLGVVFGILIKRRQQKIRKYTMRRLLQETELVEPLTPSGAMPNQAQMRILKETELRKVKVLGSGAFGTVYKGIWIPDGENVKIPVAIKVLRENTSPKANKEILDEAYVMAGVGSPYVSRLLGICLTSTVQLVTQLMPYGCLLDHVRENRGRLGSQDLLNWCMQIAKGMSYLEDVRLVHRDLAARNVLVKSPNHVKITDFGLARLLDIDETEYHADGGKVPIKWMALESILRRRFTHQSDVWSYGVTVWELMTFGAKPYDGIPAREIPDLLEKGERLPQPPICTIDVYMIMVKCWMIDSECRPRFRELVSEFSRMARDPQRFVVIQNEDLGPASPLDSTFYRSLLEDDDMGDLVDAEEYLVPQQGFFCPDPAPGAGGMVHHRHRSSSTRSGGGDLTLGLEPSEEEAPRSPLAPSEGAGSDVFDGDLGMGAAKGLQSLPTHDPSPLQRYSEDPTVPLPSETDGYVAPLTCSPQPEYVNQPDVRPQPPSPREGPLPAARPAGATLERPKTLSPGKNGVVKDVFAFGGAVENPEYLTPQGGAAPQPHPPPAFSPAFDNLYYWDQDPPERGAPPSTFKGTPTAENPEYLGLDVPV

In the case of `CS(=O)(=O)Nc1ccc(C(=O)NCCc2ccccc2)cc1`, the viability in assay [1] is 96.5%; in assay [3], 96.5% (inactive); in assay [4] it was 102% (inactive); in assay [5], 98.3% (inactive); in assay [6] (setting [9]), 85.4%; in assay [6] (setting [10]) it was 98.3%. In addition, the Her2 level in assay [2] is 94.5% (inactive). Moreover, the differential viability (reversal) in assay [6] (H69AR cells + 2 uM doxorubicin) was 12.9% (inactive). For the same compound, the inhibition is -3.47% (inactive) in assay [7] and -3.55% (inactive) in assay [8].
With `CC(NC(=O)Nc1ccccc1)C(c1cccs1)N1CCOCC1` (stereo not given), the viability is 108% in assay [1]; 108% (inactive) in assay [3]; 99.5% (inactive) in assay [4]; 110% (inactive) in assay [5]; 93.5% in assay [6] (setting [9]); 110% in assay [6] (setting [10]). In addition, the Her2 level in assay [2] is 107% (inactive). For the same compound, the differential viability (reversal) in assay [6] (H69AR cells + 2 uM doxorubicin) is 16.3% (inactive). Also, the inhibition in assay [7] was -0.38% (inactive); in assay [8], 4.83% (inactive).
Take `CCOC(=O)c1ccc2[nH]c(C)c(CN3CCN(C)CC3)c(=O)c2c1`: the viability is 114% in assay [1]; 114% (inactive) in assay [3]; 97.9% (inactive) in assay [4]; 91.4% (inactive) in assay [5]; 91.8% in assay [6] (setting [9]); 91.4% in assay [6] (setting [10]). Moreover, the Her2 level in assay [2] is 81% (inactive). In addition, the differential viability (reversal) in assay [6] (H69AR cells + 2 uM doxorubicin) was -0.335% (inactive). Moreover, the inhibition in assay [7] is -7.03% (inactive); in assay [8], 2.79% (inactive).
On to `COc1cccc(N2CCN(CC(=O)NCc3cccs3)CC2)c1`, for which the viability in assay [1] is 108%; in assay [3] it was 108% (inactive); in assay [4] it was 128% (inactive); in assay [5], 99% (inactive); in assay [6] (setting [9]), 92.8%; in assay [6] (setting [10]), 99%. Further, the Her2 level in assay [2] is 100% (inactive). Moreover, the differential viability (reversal) in assay [6] (H69AR cells + 2 uM doxorubicin) was 6.28% (inactive). The values for the inhibition in assay [7] and in assay [8] were -3.38% (inactive) and -2.17% (inactive), respectively.
Turning to `c1ccc(Cn2nnnc2CN2CCN(c3ncccn3)CC2)cc1`, the viability in assay [1] was 99%; in assay [3], 99% (inactive); in assay [4], 92.1% (inactive); in assay [5], 100% (inactive); in assay [6] (setting [9]) it was 101%; in assay [6] (setting [10]), 100%. In assay [2], the Her2 level is 97.5% (inactive). For the same compound, in assay [6] (H69AR cells + 2 uM doxorubicin), the differential viability (reversal) was -0.765% (inactive). In addition, the figures for the inhibition in assay [7] and in assay [8] were -3.47% (inactive) and 0.98% (inactive), respectively.
For the compound `CC(C)C(=O)Nc1cccc(NC(=O)c2cccnc2)c1`, the viability is 102% in assay [1]; 102% (inactive) in assay [3]; 107% (inactive) in assay [4]; 97.9% (inactive) in assay [5]; 99.6% in assay [6] (setting [9]); 97.9% in assay [6] (setting [10]). Besides, the Her2 level in assay [2] was 98.5% (inactive). The differential viability (reversal) in assay [6] (H69AR cells + 2 uM doxorubicin) was -1.67% (inactive). The inhibition in assay [7] is -2.63% (inactive); in assay [8], 4.1% (inactive).
Turning to `CCOc1ccc(OCC)c(NC(=O)CCCN2C(=O)c3cccnc3C2=O)c1`, the viability in assay [1] was 110%; in assay [3], 110% (inactive); in assay [4], 110% (inactive); in assay [5], 85.8% (inactive); in assay [6] (setting [9]) it was 88.3%; in assay [6] (setting [10]), 85.8%. The Her2 level in assay [2] is 128% (inactive). Moreover, the differential viability (reversal) in assay [6] (H69AR cells + 2 uM doxorubicin) is -2.52% (inactive). Besides, the inhibition in assay [7] was 0.81% (inactive); in assay [8] it was 7.14% (inactive).
As for `COc1ccc(N2CCN(Cc3nc4ccccc4c(=O)[nH]3)CC2)cc1`, the viability in assay [1] is 104%; in assay [3], 104% (inactive); in assay [4], 92.1% (inactive); in assay [5], 94.3% (inactive); in assay [6] (setting [9]), 96.8%; in assay [6] (setting [10]), 94.3%. In assay [2], the Her2 level is 98% (inactive). For the same compound, the differential viability (reversal) in assay [6] (H69AR cells + 2 uM doxorubicin) was -2.54% (inactive). The inhibition in assay [7] is -3.33% (inactive); in assay [8], -5.57% (inactive).
Take `COc1ccc(C)cc1S(=O)(=O)Nc1cccnc1`: the viability was 90.5% in assay [1]; 90.5% (inactive) in assay [3]; 91.2% (inactive) in assay [4]; 88.4% (inactive) in assay [5]; 86.9% in assay [6] (setting [9]); 88.4% in assay [6] (setting [10]). Further, in assay [2], the Her2 level was 84.5% (inactive). Also, in assay [6] (H69AR cells + 2 uM doxorubicin), the differential viability (reversal) is 1.54% (inactive). The inhibition in assay [7] is -4.19% (inactive); in assay [8], 0.16% (inactive).
Regarding `COc1ccc(C(=O)OC(COc2ccccc2)Cn2ccnc2)cc1` (stereo not given), the viability was 83% in assay [1]; 83% (inactive) in assay [3]; 79.6% (inactive) in assay [4]; 94.7% (inactive) in assay [5]; 85.1% in assay [6] (setting [9]); 94.7% in assay [6] (setting [10]). Further, the Her2 level in assay [2] is 97% (inactive). Besides, the differential viability (reversal) in assay [6] (H69AR cells + 2 uM doxorubicin) is 9.57% (inactive). Moreover, the results for the inhibition in assay [7] and in assay [8] were 100% (active) and 95.5% (active), respectively.
With `Cc1ccc(Cn2c(NCCc3ccccc3)nc3c2c(=O)n(C)c(=O)n3C)cc1`, the viability was 82.5% in assay [1]; 82.5% (inactive) in assay [3]; 73.5% (inactive) in assay [4]; 91.9% (inactive) in assay [5]; 88.1% in assay [6] (setting [9]); 91.9% in assay [6] (setting [10]). The Her2 level in assay [2] was 75% (inactive). Besides, in assay [6] (H69AR cells + 2 uM doxorubicin), the differential viability (reversal) was 3.77% (inactive). Also, the inhibition in assay [7] was -10% (inactive); in assay [8], -2.7% (inactive).
On to `O=C(NCC(c1cccnc1)N1CCN(c2ccccc2)CC1)c1ccc2c(c1)OCO2` (stereo not given), for which the viability in assay [1] is 92%; in assay [3], 92% (inactive); in assay [4] it was 105% (inactive); in assay [5], 90.8% (inactive); in assay [6] (setting [9]) it was 98.2%; in assay [6] (setting [10]) it was 90.8%. In addition, in assay [2], the Her2 level is 94% (inactive). The differential viability (reversal) in assay [6] (H69AR cells + 2 uM doxorubicin) is -7.41% (inactive). Besides, the figures for the inhibition in assay [7] and in assay [8] were -4.46% (inactive) and 12.9% (inactive), respectively.
Turning to `CCOc1nc(-c2ccccc2)ccc1-c1noc(-c2cccnc2)n1`, the viability in assay [1] is 76.5%; in assay [3], 76.5% (inactive); in assay [4], 124% (inactive); in assay [5], 91.2% (inactive); in assay [6] (setting [9]), 86.4%; in assay [6] (setting [10]) it was 91.2%. In addition, the Her2 level in assay [2] is 90% (inactive). The differential viability (reversal) in assay [6] (H69AR cells + 2 uM doxorubicin) is 4.83% (inactive). For the same compound, the inhibition in assay [7] is -0.26% (inactive); in assay [8], 0.33% (inactive).
Turning to `CCOC(=O)N1CCN(C(=O)CSCC(=O)Nc2nc(-c3ccc(OC)cc3)cs2)CC1`, the viability in assay [1] was 116%; in assay [3], 116% (inactive); in assay [4], 77.8% (inactive); in assay [5] it was 94.9% (inactive); in assay [6] (setting [9]) it was 93.1%; in assay [6] (setting [10]), 94.9%. In addition, the Her2 level in assay [2] was 104% (inactive). For the same compound, the differential viability (reversal) in assay [6] (H69AR cells + 2 uM doxorubicin) was 1.77% (inactive). Moreover, the inhibition is -1.3% (inactive) in assay [7] and -6.89% (inactive) in assay [8].

(Values after PubChem BioAssay.)
